Measured values published in the RNAGym collection of RNA variant scans (doi:10.1002/anie.201605470).

B1: Osa-1-4 twister ribozyme (parent)
chain: CCGCCUAACACUGCCAAUGCCGGUCCCAAGCCCGGAUAAAAGUGGAGGGGGCGG

Variants of: B1
Experiment: self-cleavage, relative activity (ratio to wild type); higher = more cleavage; co-transcriptional
Procedure, shortened: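 The 48 positions downstream of the cleavage site in a DNA template for a 54-nucleotide Oryza sativa twister ribozyme carried 97 % wild-type base and 1 % of each other base. After in vitro transcription (2 h, 37 °C) with co-transcriptional self-cleavage, the RNA was reverse-transcribed with a template-switching oligonucleotide, PCR-amplified and deep-sequenced. Relative activity is the fraction cleaved, judged by reads with or without upstream sequence and normalised to wild type.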

Variant	self-cleavage
CCGCCUAACACUGCCAAUGCUGGUCCCAAGCCCGGAUAAAAGUUGAGGGGGCGG [C21U G44U]	0.95
CCGCCUAACACUGCCAAUGCUGGUCCCAAGCCCGGAUAAAAGUCGAGGGGGCGG [C21U G44C]	0.99
CCGCCUAACACUGCCAAUGCUGGUCCCAAGCCCGGAUAAAAGUAGAGGGGGCGG [C21U G44A]	0.97
CCGCCUAACACUGCCAAUGCCAGUCCCAAGCCCGGAUAAAAUUGGAGGGGGCGG [G22A G42U]	0.05
CCGCCUAACACUGCCAAUGCCAGUCCCAAGCCCGGAUAAAAAUGGAGGGGGCGG [G22A G42A]	0.17
CCGCCUAACACUGCCAAUGCCAGUCCCAAGCCCGGAUAAAACUGGAGGGGGCGG [G22A G42C]	0.1
CCGCCUAACACUGCCAAUGCCAUUCCCAAGCCCGGAUAAAAGUGGAGGGGGCGG [G22A G23U]	0.08
CCGCCUAACACUGCCAAUGCCAAUCCCAAGCCCGGAUAAAAGUGGAGGGGGCGG [G22A G23A]	0.12
CCGCCUAACACUGCCAAUGCCACUCCCAAGCCCGGAUAAAAGUGGAGGGGGCGG [G22A G23C]	0.05
CCGCCUAACACUGCCAAUGCCAGUCCCAAGCCCGGAUAAAAGUGGAGUGGGCGG [G22A G48U]	0.08
CCGCCUAACACUGCCAAUGCCAGUCCCAAGCCCGGAUAAAAGUGGAGCGGGCGG [G22A G48C]	0.09
CCGCCUAACACUGCCAAUGCCAGUCCCAAGCCCGGAUAAAAGUGGAGAGGGCGG [G22A G48A]	0.08
CCGCCUAACACUGCCAAUGCUGGUCCCAAGCCCGGAUAAAAGUGGAGGGAGCGG [C21U G50A]	0.97
CCGCCUAACACUGCCAAUGCUGGUCCCAAGCCCGGAUAAAAGUGGAGGGCGCGG [C21U G50C]	0.94
CCGCCUAACACUGCCAAUGCUGGUCCCAAGCCCGGAUAAAAGUGGAGGGUGCGG [C21U G50U]	1.03
CCGCCUAACACUGCCAAUGCCAGUCCCAAGCCCGGAUAAAAGUGUAGGGGGCGG [G22A G45U]	0.08
CCGCCUAACACUGCCAAUGCCAGUCCCAAGCCCGGAUAAAAGUGCAGGGGGCGG [G22A G45C]	0.06
CCGCCUAACACUGCCAAUGCCAGUCCCAAGCCCGGAUAAAAGUGAAGGGGGCGG [G22A G45A]	0.15
CCGCCUAACACUGCCAAUGCCAGUCCCAACCCCGGAUAAAAGUGGAGGGGGCGG [G22A G30C]	0.05
CCGCCUAACACUGCCAAUGCCAGUCCCAAACCCGGAUAAAAGUGGAGGGGGCGG [G22A G30A]	0.05
CCGCCUAACACUGCCAAUGCCAGUCCCAAUCCCGGAUAAAAGUGGAGGGGGCGG [G22A G30U]	0.05
CCGCCUAACACUGCCAAUGCUGGUCCCAAGCCCGGAUAAAAGUGGAGGGGUCGG [C21U G51U]	0.67
CCGCCUAACACUGCCAAUGCUGGUCCCAAGCCCGGAUAAAAGUGGAGGGGCCGG [C21U G51C]	0.09
CCGCCUAACACUGCCAAUGCUGGUCCCAAGCCCGGAUAAAAGUGGAGGGGACGG [C21U G51A]	0.9
CCGCCUAACACUGCCAAUGCCAGUCCCAAGCCCGGAUAAAAGUGGAGGGGUCGG [G22A G51U]	0.67

Variant	self-cleavage
CCGCCUAACACUGCCAAUGCCAGUCCCAAGCCCGGAUAAAAGUGGAGGGGCCGG [G22A G51C]	0.14
CCGCCUAACACUGCCAAUGCCAGUCCCAAGCCCGGAUAAAAGUGGAGGGGACGG [G22A G51A]	0.2
CCGCCUAACACUGCCAAUGCCAGUCCCAAGCCCCGAUAAAAGUGGAGGGGGCGG [G22A G34C]	0.11
CCGCCUAACACUGCCAAUGCCAGUCCCAAGCCCAGAUAAAAGUGGAGGGGGCGG [G22A G34A]	0.14
CCGCCUAACACUGCCAAUGCCAGUCCCAAGCCCUGAUAAAAGUGGAGGGGGCGG [G22A G34U]	0.21
CCGCCUAACACUGCCAAUGCUGGUCCCAAGCCCGGAUAAAAGAGGAGGGGGCGG [C21U U43A]	0.89
CCGCCUAACACUGCCAAUGCUGGUCCCAAGCCCGGAUAAAAGGGGAGGGGGCGG [C21U U43G]	0.47
CCGCCUAACACUGCCAAUGCUGGUCCCAAGCCCGGAUAAAAGCGGAGGGGGCGG [C21U U43C]	0.32
CCGCCUAACACUGCCAAUGCUGGUCCCAAGCCCGGAUAAAAGUGGAGGAGGCGG [C21U G49A]	0.14
CCGCCUAACACUGCCAAUGCUGGUCCCAAGCCCGGAUAAAAGUGGAGGUGGCGG [C21U G49U]	0.14
CCGCCUAACACUGCCAAUGCUGGUCCCAAGCCCGGAUAAAAGUGGAGGCGGCGG [C21U G49C]	0.08
CCGCCUAACACUGCCAAUGCCAGUCCCAAGCCCGGAUAAAAGUGGAGGGGGCGG [G22A]	1.05
CCGCCUAACACUGCCAAUGCCAGUCCCAAGCCCGGAUAAAAGUGGAGGGGGCCG [G22A G53C]	0.09
CCGCCUAACACUGCCAAUGCCAGUCCCAAGCCCGGAUAAAAGUGGAGGGGGCAG [G22A G53A]	0.51
CCGCCUAACACUGCCAAUGCCAGUCCCAAGCCCGGAUAAAAGUGGAGGGGGCUG [G22A G53U]	0.14
CCGCCUAACACUGCCAACGCCAGUCCCAAGCCCGGAUAAAAGUGGAGGGGGCGG [G22A U18C]	0.98
CCGCCUAACACUGCCAAGGCCAGUCCCAAGCCCGGAUAAAAGUGGAGGGGGCGG [G22A U18G]	0.94
CCGCCUAACACUGCCAAAGCCAGUCCCAAGCCCGGAUAAAAGUGGAGGGGGCGG [G22A U18A]	1.02
CCGCCUAACACUGCCAAGGCUGGUCCCAAGCCCGGAUAAAAGUGGAGGGGGCGG [C21U U18G]	0.78
CCGCCUAACACUGCCAACGCUGGUCCCAAGCCCGGAUAAAAGUGGAGGGGGCGG [C21U U18C]	1.03
CCGCCUAACACUGCCAAAGCUGGUCCCAAGCCCGGAUAAAAGUGGAGGGGGCGG [C21U U18A]	1
CCGCCUAACACAGCCAAUGCUGGUCCCAAGCCCGGAUAAAAGUGGAGGGGGCGG [C21U U12A]	0.73
CCGCCUAACACGGCCAAUGCUGGUCCCAAGCCCGGAUAAAAGUGGAGGGGGCGG [C21U U12G]	0.26
CCGCCUAACACCGCCAAUGCUGGUCCCAAGCCCGGAUAAAAGUGGAGGGGGCGG [C21U U12C]	0.33
CCGCCUAACACUGCCAAUGCCAGUCCCAAGCCCGGAUAAAAGUGGACGGGGCGG [G22A G47C]	0.08

Variant	self-cleavage
CCGCCUAACACUGCCAAUGCCAGUCCCAAGCCCGGAUAAAAGUGGAUGGGGCGG [G22A G47U]	0.12
CCGCCUAACACUGCCAAUGCCAGUCCCAAGCCCGGAUAAAAGUGGAAGGGGCGG [G22A G47A]	0.13
CCGCCUAACACUGCCAAUGCUGGUCCCAAGCCCGGAUAAAAGUGGAGGGGGCGC [C21U G54C]	0.89
CCGCCUAACACUGCCAAUGCUGGUCCCAAGCCCGGAUAAAAGUGGAGGGGGCGA [C21U G54A]	0.96
CCGCCUAACACUGCCAAUGCUGGUCCCAAGCCCGGAUAAAAGUGGAGGGGGCGU [C21U G54U]	0.93
CCGCCUAACACUGCCAAUGCCAGUCCCAAGCCCGGAUAAAAGUGGAGGGUGCGG [G22A G50U]	0.94
CCGCCUAACACUGCCAAUGCCAGUCCCAAGCCCGGAUAAAAGUGGAGGGAGCGG [G22A G50A]	1
CCGCCUAACACUGCCAAUGCCAGUCCCAAGCCCGGAUAAAAGUGGAGGGCGCGG [G22A G50C]	0.68
CCGCCUAACACUGCCAAUGCUGGUCCCAAGCCCGGAUAAAAGUGGAGCGGGCGG [C21U G48C]	0.11
CCGCCUAACACUGCCAAUGCUGGUCCCAAGCCCGGAUAAAAGUGGAGUGGGCGG [C21U G48U]	0.1
CCGCCUAACACUGCCAAUGCUGGUCCCAAGCCCGGAUAAAAGUGGAGAGGGCGG [C21U G48A]	0.1
CCGCCUAACACCGCCAAUGCCAGUCCCAAGCCCGGAUAAAAGUGGAGGGGGCGG [G22A U12C]	0.21
CCGCCUAACACAGCCAAUGCCAGUCCCAAGCCCGGAUAAAAGUGGAGGGGGCGG [G22A U12A]	0.35
CCGCCUAACACGGCCAAUGCCAGUCCCAAGCCCGGAUAAAAGUGGAGGGGGCGG [G22A U12G]	0.08
CCGCCUAACACUGCCAAUGCUGGUCCCAAGCCCGGAUAAAAGUGGACGGGGCGG [C21U G47C]	0.12
CCGCCUAACACUGCCAAUGCUGGUCCCAAGCCCGGAUAAAAGUGGAAGGGGCGG [C21U G47A]	0.19
CCGCCUAACACUGCCAAUGCUGGUCCCAAGCCCGGAUAAAAGUGGAUGGGGCGG [C21U G47U]	0.23
CCGCCUAACACUGCCAAUGCUGGCCCCAAGCCCGGAUAAAAGUGGAGGGGGCGG [C21U U24C]	0.26
CCGCCUAACACUGCCAAUGCUGGGCCCAAGCCCGGAUAAAAGUGGAGGGGGCGG [C21U U24G]	0.09
CCGCCUAACACUGCCAAUGCUGGACCCAAGCCCGGAUAAAAGUGGAGGGGGCGG [C21U U24A]	0.29
CCGCCUAACACUGCCAAUGCCAGUCCCAAGCCCGUAUAAAAGUGGAGGGGGCGG [G22A G35U]	0.32
CCGCCUAACACUGCCAAUGCCAGUCCCAAGCCCGAAUAAAAGUGGAGGGGGCGG [G22A G35A]	0.34
CCGCCUAACACUGCCAAUGCCAGUCCCAAGCCCGCAUAAAAGUGGAGGGGGCGG [G22A G35C]	0.11
CCGCCUAACACUGCCAAUGCUGGUCCCAAGCCCGGAAAAAAGUGGAGGGGGCGG [C21U U37A]	1.07
CCGCCUAACACUGCCAAUGCUGGUCCCAAGCCCGGAGAAAAGUGGAGGGGGCGG [C21U U37G]	1.04

Variant	self-cleavage
CCGCCUAACACUGCCAAUGCUGGUCCCAAGCCCGGACAAAAGUGGAGGGGGCGG [C21U U37C]	1.05
CCGCCUAACACUGCCAAUGCCAGUCCCAAGCCCGGAUAAAAGUGGAGGUGGCGG [G22A G49U]	0.09
CCGCCUAACACUGCCAAUGCCAGUCCCAAGCCCGGAUAAAAGUGGAGGAGGCGG [G22A G49A]	0.12
CCGCCUAACACUGCCAAUGCCAGUCCCAAGCCCGGAUAAAAGUGGAGGCGGCGG [G22A G49C]	0.08
CCGCCUAACACUGCCAAUGCCAGUCCCAAGCCCGGAUAAAAGUGGAGGGGGCGU [G22A G54U]	0.84
CCGCCUAACACUGCCAAUGCCAGUCCCAAGCCCGGAUAAAAGUGGAGGGGGCGA [G22A G54A]	0.77
CCGCCUAACACUGCCAAUGCCAGUCCCAAGCCCGGAUAAAAGUGGAGGGGGCGC [G22A G54C]	0.82
CCGCCUAACACUGCCAAUGCUGGUCCCAAGCCCGGAUAAAAGUGUAGGGGGCGG [C21U G45U]	0.11
CCGCCUAACACUGCCAAUGCUGGUCCCAAGCCCGGAUAAAAGUGAAGGGGGCGG [C21U G45A]	0.22
CCGCCUAACACUGCCAAUGCUGGUCCCAAGCCCGGAUAAAAGUGCAGGGGGCGG [C21U G45C]	0.07
CCGCCUAACACUGCCAAUGCCAGUCCCAAGCCCGGAUAAAAGUAGAGGGGGCGG [G22A G44A]	0.94
CCGCCUAACACUGCCAAUGCCAGUCCCAAGCCCGGAUAAAAGUUGAGGGGGCGG [G22A G44U]	0.84
CCGCCUAACACUGCCAAUGCCAGUCCCAAGCCCGGAUAAAAGUCGAGGGGGCGG [G22A G44C]	0.92
CCGCCUAACACUGCCAAUGCCAGGCCCAAGCCCGGAUAAAAGUGGAGGGGGCGG [G22A U24G]	0.13
CCGCCUAACACUGCCAAUGCCAGCCCCAAGCCCGGAUAAAAGUGGAGGGGGCGG [G22A U24C]	0.16
CCGCCUAACACUGCCAAUGCCAGACCCAAGCCCGGAUAAAAGUGGAGGGGGCGG [G22A U24A]	0.36
CCGCCUAACACUGCCAAUGCUGGUCCCAAGCCCGGAUAAAAGUGGAGGGGGCAG [C21U G53A]	0.64
CCGCCUAACACUGCCAAUGCUGGUCCCAAGCCCGGAUAAAAGUGGAGGGGGCCG [C21U G53C]	0.1
CCGCCUAACACUGCCAAUGCUGGUCCCAAGCCCGGAUAAAAGUGGAGGGGGCUG [C21U G53U]	0.32
CCGCCUAACACUGCCAAUGCUGGUCCCAAGCCCGGAUAAAACUGGAGGGGGCGG [C21U G42C]	0.18
CCGCCUAACACUGCCAAUGCUGGUCCCAAGCCCGGAUAAAAAUGGAGGGGGCGG [C21U G42A]	0.51
CCGCCUAACACUGCCAAUGCUGGUCCCAAGCCCGGAUAAAAUUGGAGGGGGCGG [C21U G42U]	0.09
